Compound activity deposited in PubChem by The Scripps Research Institute Molecular Screening Center.
Most compounds without a hit are left out; they make up all but 1.8% or so of the library.
M5 ag – CHRM5 agonism in calcium assay. CHO-K1 hM5 cells, Fluo-8 calcium fluorescence; 0% DMSO wells, 100% maximal acetylcholine response. P08912. activation, % at 3 µM. 360,000 tested, 0.19% active;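 active = activation above the run's mean over test compounds plus 3 SD, cut at about 23% in these data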;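 also: signal is peak over basal fluorescence ratio across the kinetic read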
CHRM4 antagonist – blocks acetylcholine activation of human M4 receptor | CHO-hM4 cells, ACh EC80, Fluo-8 calcium fluorescence | inhibition, % at 3 µM | 360,000 tested, 0.73% active;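 active = inhibition above its plate's cutoff, the mean inhibition of sample wells plus 3 SD, cut at about 27% in these data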;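 also: 0% = acetylcholine EC80 with DMSO and 100% = DMSO without agonist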
Target sequence (P08173 whole entry, looked up): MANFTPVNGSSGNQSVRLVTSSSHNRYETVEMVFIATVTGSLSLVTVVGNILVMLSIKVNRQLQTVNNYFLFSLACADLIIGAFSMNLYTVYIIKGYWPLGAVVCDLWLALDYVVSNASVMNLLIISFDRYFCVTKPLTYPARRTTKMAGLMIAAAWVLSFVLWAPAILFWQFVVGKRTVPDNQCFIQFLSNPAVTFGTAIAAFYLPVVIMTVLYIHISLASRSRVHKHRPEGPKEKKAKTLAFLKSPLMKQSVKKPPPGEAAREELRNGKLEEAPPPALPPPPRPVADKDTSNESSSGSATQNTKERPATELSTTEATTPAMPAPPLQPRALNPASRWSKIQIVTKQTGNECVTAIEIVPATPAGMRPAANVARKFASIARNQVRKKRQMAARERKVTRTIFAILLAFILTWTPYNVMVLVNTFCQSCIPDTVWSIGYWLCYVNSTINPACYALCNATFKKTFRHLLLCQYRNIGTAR
M4 ag – CHRM4 agonism in calcium assay; 360,000 tested, 0.14% active; activation, % at 3 µM; CHO-K1 hM4/Gqi5, Fluo-8 calcium fluorescence; vehicle 0%, full acetylcholine response 100%;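 active = activation above the run mean over all test wells plus 3 SD, cut at about 32% in these data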;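 also: peak over basal fluorescence ratio per well then scaled between controls; 0% = DMSO wells and 100% = acetylcholine at EC100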
M4 PAM – CHRM4 positive allosteric modulation; 360,000 tested, 0.4% active; CHO-K1 hM4/Gqi5, Fluo-8 calcium fluorescence, ACh EC20; 0% = ACh EC20, 100% = maximal ACh; P08173; activation, % at 3 µM; AID 624126;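 active = activation above its plate's cutoff, the mean activation of sample wells plus 3 SD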
M5 antag – CHRM5 antagonism in calcium assay. CHO-hM5 cells, Fluo-8 calcium fluorescence, ACh EC80. 360,000 tested, 0.59% active. P08912. inhibition, % at 3 µM;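 active = inhibition above a per-plate cutoff, the mean of that plate's test compounds plus 3 SD, cut at about 27% in these data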;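 also: 0% = acetylcholine EC80 with DMSO and 100% = DMSO without agonist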
CHRM5 PAM – positive allosteric modulators of human muscarinic M5 receptor. P08912. 360,000 tested, 0.3% active. activation, % at 3 µM. CHO-K1 hM5, Fluo-8 calcium, ACh EC20 PAM; 0% = ACh EC20, 100% = ACh EC100. AID 624038;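 active = activation above the run cutoff, the mean activation of all test compounds plus 3 SD, cut at about 18% in these data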
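Replicates: One well per compound, no replicates | System: Human M5 receptor in CHO-K1 cells | Benchmarks: Low control EC20 acetylcholine (0%), high control EC100 acetylcholine (100%) | Probe or stimulus: Acetylcholine, EC20 level | Times: Fluo-8 loading 80 min at 37 °C plus 30 min room temperature | Signal: Intracellular calcium via Fluo-8 fluorescence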
An asterisk follows results filed as active.

Screening CCCc1nc2c3ccccc3ccn2c1CC(C)(C)C returned M5 ag -7.9, CHRM4 antagonist 14.5, M4 ag -2.2, M4 PAM -15.1, M5 antag -2.3 and CHRM5 PAM -8.1.
CCCOc1cc(N(CC)CC)ccc1/C=C(/C#N)c1nc2ccc(C)cc2[nH]1 was read as M5 ag 39.0*, CHRM4 antagonist 45.4*, M4 ag 31.4, M4 PAM -33.4, M5 antag 55.5* and CHRM5 PAM -19.0.
For Cc1ccc(C(=O)Sc2cccccc2=O)cc1 the results were M5 ag 3.0, CHRM4 antagonist 57.3*, M4 ag 8.0, M4 PAM -7.7, M5 antag 41.6* and CHRM5 PAM -6.5.
`CCC(C)Sc1cccc(-c2nc3ccc(C)cn3c2NCc2ccccc2)c1` (configuration not stated) gave M5 ag 0.3, CHRM4 antagonist 46.6*, M4 ag 13.2, M4 PAM -8.4, M5 antag 23.1 and CHRM5 PAM -26.3.
Screening CC1(C)CC(N2CCN(Cc3ccccc3)CC2)=CC(=[N+]2CCCCC2)C1 returned M5 ag -16.9, CHRM4 antagonist -3.4, M4 ag 0.8, M4 PAM -12.9, M5 antag 3.1 and CHRM5 PAM 5.0.
For CC1=CC(C)(C)N(C(=O)CNC2CCCC2)c2cc(C)ccc21 the results were M5 ag -15.2, CHRM4 antagonist 48.9*, M4 ag -0.2, M4 PAM -26.9, M5 antag 36.8* and CHRM5 PAM -31.2.
For CC(C)C(O)(C#CCN1CCCCC1)c1ccccc1 (configuration not stated) the results were M5 ag -5.7, CHRM4 antagonist 97.6*, M4 ag 1.4, M4 PAM -35.5, M5 antag 98.3* and CHRM5 PAM -15.0.
For N/C(Cc1ccccc1Sc1ccccc1)=N\O the results were M5 ag -0.4, CHRM4 antagonist -0.9, M4 ag 2.2, M4 PAM 4.5, M5 antag 10.7 and CHRM5 PAM -7.4.
`CCc1ccc(NC(=O)CCCN2C(=O)C3CC=CCC3C2=O)cc1` (configuration not stated) gave M5 ag -8.0, CHRM4 antagonist -12.7, M4 ag 1.8, M4 PAM 3.9, M5 antag 29.0* and CHRM5 PAM -8.5.
`CCc1nc2c(OCc3ccc(OC(F)F)cc3)cccn2c1N(C)C(=O)c1ccc(OC)cc1` gave M5 ag -2.3, CHRM4 antagonist -7.6, M4 ag 1.4, M4 PAM -5.1, M5 antag -7.3 and CHRM5 PAM -4.8.
For CC1(C(=O)NCCc2ccccc2)Cc2c(-c3ccc(C(N)=O)cc3)ccnc2O1 (configuration not stated) the results were M5 ag 0.4, CHRM4 antagonist 1.6, M4 ag 1.1, M4 PAM 0.2, M5 antag 7.9 and CHRM5 PAM -1.0.
Cc1ccc(Cn2nnc3c(=O)[nH]c(C4CCN(S(=O)(=O)c5ccc(S(=O)(=O)NC6CC6)cc5)CC4)nc32)cc1 was read as M5 ag -5.8, CHRM4 antagonist 11.5, M4 ag 0.9, M4 PAM -10.3, M5 antag 1.4 and CHRM5 PAM 1.5.
O=C(O)/C=C/C(=O)NCc1ccccn1 was read as M5 ag 0.8, CHRM4 antagonist -10.8, M4 ag 0.9, M4 PAM 6.7, M5 antag 1.1 and CHRM5 PAM 21.4*.
`O=C(CSc1ncnc2[nH]ncc12)Nc1nc(-c2ccc(F)c(F)c2)cs1` gave M5 ag 9.9, CHRM4 antagonist 31.3*, M4 ag 20.0, M4 PAM -20.0, M5 antag 10.4 and CHRM5 PAM -15.4.
`COC(=O)c1cc(NC(=O)Nc2cccc(Cl)c2)ccc1Cl` gave M5 ag 10.9, CHRM4 antagonist 19.6, M4 ag 20.4, M4 PAM -13.3, M5 antag 31.9* and CHRM5 PAM -22.3.
Screening O=C1NC[C@@H](CCCCN2C[C@H](Cc3ccccc3)N(CCc3ccc(O)cc3)C(=O)C2=O)N(CC2CCCCC2)C1=O returned M5 ag -3.5, CHRM4 antagonist 1.3, M4 ag 0.8, M4 PAM 1.8, M5 antag 6.7 and CHRM5 PAM -3.1.
Screening Cc1cc(C)cc(OCC(=O)NNC(=S)NC(=O)C2CC2)c1 returned M5 ag -3.0, CHRM4 antagonist 3.9, M4 ag 6.3, M4 PAM 8.5, M5 antag 27.6* and CHRM5 PAM -2.0.
CCC(c1nc2ccccc2[nH]1)n1c(=O)c(-c2cccnc2)nc2ccccc21 (configuration not stated) was read as M5 ag 0.3, CHRM4 antagonist 13.4, M4 ag -2.3, M4 PAM -1.9, M5 antag 2.3 and CHRM5 PAM 2.2.
For CCN(CC)C(=O)COc1ccc(N(C)S(=O)(=O)c2ccc(NC(C)=O)cc2)cc1 the results were M5 ag -0.5, CHRM4 antagonist 7.2, M4 ag 2.0, M4 PAM 8.2, M5 antag 4.4 and CHRM5 PAM -1.2.
For O=C(CC1SCCNC1=O)Nc1cccc(C(F)(F)F)c1 (configuration not stated) the results were M5 ag 0.0, CHRM4 antagonist -5.0, M4 ag 2.9, M4 PAM 32.4*, M5 antag -1.8 and CHRM5 PAM 1.7.
For N#C/C(=C\c1ccccn1)c1nc2ccccc2s1 the results were M5 ag 43.7*, CHRM4 antagonist 17.5, M4 ag 19.6, M4 PAM -10.1, M5 antag 17.4 and CHRM5 PAM -20.4.
`O=S(=O)(c1ccc(Cl)c(Cl)c1)c1snnc1-c1ccccc1` gave M5 ag -8.2, CHRM4 antagonist 40.4*, M4 ag -1.9, M4 PAM -18.8, M5 antag 10.7 and CHRM5 PAM -17.1.
For CCOC(=O)C1=C[C@@H](CC)N(S(=O)(=O)c2ccc(C)cc2)[C@H]1c1ccccc1 the results were M5 ag -3.1, CHRM4 antagonist 3.1, M4 ag -2.1, M4 PAM -9.3, M5 antag 2.3 and CHRM5 PAM -5.4.
`CCOC(=O)CN(C(=O)CSc1nnc(CNc2ccc(F)cc2)n1C)c1ccccc1` gave M5 ag -4.5, CHRM4 antagonist -1.4, M4 ag 1.0, M4 PAM 18.4*, M5 antag -8.1 and CHRM5 PAM 11.1.
